Molecules are shown by their SMILES. Values after ≈ are worked out from the molar mass of the structure shown.

Common to all, as to format: functional
One test concerns Escherichia coli. Briefly: Antimicrobial activity against Escherichia coli after 24 hrs […]. The gist of the method:
(§1)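 Broth microdilution MIC. Bacteria were grown in Luria broth (1% tryptone, 0.5% yeast extract, 0.5% NaCl, pH 7.2) at 37 °C for 24 h. Mid-log cultures were read at OD540 and diluted to OD 0.004 (5 × 10⁵ CFU/mL) before inoculation. Compounds in DMSO were given as eleven twofold serial dilutions, and plates were incubated at 37 °C for 24 h. MIC was the lowest concentration with no visible growth by turbidity. Cefixime, amoxicillin and vancomycin were the positive controls.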
(In general: An ELISA detects its analyte on a solid surface through an enzyme-linked reagent.)

The next test relates to Pseudomonas aeruginosa. Briefly: Antimicrobial activity against Pseudomonas aeruginosa after 24 hrs […]. In outline: as §1
The next test concerns Klebsiella aerogenes. The experiment in a line: Antimicrobial activity against Enterobacter aerogenes after 24 hrs […]. In outline:
as §1

The next test has as its system Staphylococcus aureus. The experiment in a line: Antimicrobial activity against Staphylococcus aureus after 24 hrs […]. In outline: as §1
In a further test the test system is Enterococcus faecalis. The experiment in a line: Antimicrobial activity against Enterococcus faecalis after 24 hrs […]. In outline: as §1
A further test relates to Priestia megaterium. The experiment in a line: Antimicrobial activity against Bacillus megaterium after 24 hrs […]. In outline: as §1

Turning to `O=[N+]([O-])c1ccc(-c2nnc(-c3ccc4nc(-c5ccc(Br)cc5)c(Nc5ccccc5)n4c3)o2)cc1`, the minimum inhibitory concentration (MIC) with Escherichia coli was 7.37 µg/mL (≈ 13.3 µM); in the test with Pseudomonas aeruginosa it was 5.45 µg/mL (≈ 9.85 µM); in the test on Klebsiella aerogenes, 4.12 µg/mL (≈ 7.45 µM); in the test on Staphylococcus aureus, 6.36 µg/mL (≈ 11.5 µM); with Enterococcus faecalis, 8.22 µg/mL (≈ 14.9 µM); against Priestia megaterium, 12.7 µg/mL (≈ 23 µM).
On to `O=[N+]([O-])c1ccc(-c2cnc(-c3cnc4nc(-c5ccc(Br)cc5)c(Nc5ccccc5)n4c3)[nH]2)cc1`, for which the MIC worked out at 5.33 µg/mL (≈ 9.65 µM) against Escherichia coli; 7.81 µg/mL (≈ 14.1 µM) in the test on Pseudomonas aeruginosa; 9.33 µg/mL (≈ 16.9 µM) against Klebsiella aerogenes; 4.22 µg/mL (≈ 7.64 µM) in the test on Staphylococcus aureus; 9.61 µg/mL (≈ 17.4 µM) in the test on Enterococcus faecalis; 17.4 µg/mL (≈ 31.6 µM) in the test on Priestia megaterium.
With `Brc1ccc(-c2cnc(-c3ccc4nc(-c5ccc(Oc6ccccc6)cc5)c(Nc5ccccc5)n4c3)[nH]2)cc1`, the minimum inhibitory concentration (MIC) against Escherichia coli amounted to 12.2 µg/mL (≈ 20.4 µM); against Pseudomonas aeruginosa it was 11.8 µg/mL (≈ 19.7 µM); against Klebsiella aerogenes, 10.7 µg/mL (≈ 17.9 µM); in the test with Staphylococcus aureus, 10.2 µg/mL (≈ 17.1 µM); against Enterococcus faecalis it was 13.7 µg/mL (≈ 22.9 µM); in the test with Priestia megaterium, 19.9 µg/mL (≈ 33.2 µM).
For the molecule `Fc1ccc2nc(-c3ccc4nc(-c5ccc(Oc6ccccc6)cc5)c(Nc5ccccc5)n4c3)[nH]c2c1`, the minimum inhibitory concentration (MIC) was determined as 10.7 µg/mL (≈ 20.9 µM) against Escherichia coli; 12.4 µg/mL (≈ 24.3 µM) against Pseudomonas aeruginosa; 11.5 µg/mL (≈ 22.6 µM) with Klebsiella aerogenes; 12.1 µg/mL (≈ 23.7 µM) in the test on Staphylococcus aureus; 15.3 µg/mL (≈ 29.9 µM) with Enterococcus faecalis; 21.6 µg/mL (≈ 42.2 µM) in the test on Priestia megaterium.

By MIC is commonly meant the smallest concentration in the dilution series that meets the test's criterion for growth inhibition.

The record behind these values is ChEMBL document CHEMBL1629491, “Post Groebke-Blackburn multicomponent protocol: synthesis of new polyfunctional imidazo[1,2-a]pyridine and imidazo[1,2-a]pyrimidine derivatives as potential antimicrobial agents” (2010).
